Experimental data of several laboratories.
Lines come from different studies, so protocols differ.
Target: Protein kinase C theta type (PRKCQ, Homo sapiens, UniProt Q04759)

| Structure (SMILES) | assay | setting | endpoint | result |
| --- | --- | --- | --- | --- |
| CN(C)C1CCN(CC#Cc2nn(C3CCCC3)c3nc(NCc4ccccc4)ncc23)C1 (stereo not drawn) | enzyme activity, inhibitor, FRET | 10 µM | inhibition | 13% |
| CC(C)c1ccc(NC(=O)c2cccs2)c(-c2nc3ccccc3[nH]c2=O)c1 | enzyme activity, inhibitor | 1 µM | activity vs control | 83% |
| O=C(Nc1cnn(-c2csc(C(=O)NC3COC3)c2)c1)Nc1ccccc1Cl | enzyme activity, inhibitor | 5 µM | remaining activity | 114% |
| CCN(CC)c1ccc(C2=NNC(=O)CC2C)cc1[N+](=O)[O-] (stereo not drawn) | enzyme activity, inhibitor | 10 µM | remaining activity | 98% |
| COc1cc2ncnc(Nc3ccc(Oc4ccccc4)c(C)c3C)c2cc1OC | enzyme activity, inhibitor | 1 µM | inhibition | 8% |
| CC/C(=N\NC(=O)NCc1cccc(O)c1)c1ccc(O)c(C)c1O | enzyme activity, inhibitor | 0.1 µM | inhibition | 12.2% |
| Nc1nc(Nc2ccc(S(N)(=O)=O)cc2)nn1C(=O)c1c(F)cccc1F | cell-free assay | 0.5 µM | remaining signal | 114% |
| CCCOc1ccc([C@@H]2[C@@H](C(=O)O)[C@H](c3ccc4c(c3)OCO4)CN2CC(=O)Nc2c(CC)cccc2CC)cc1 | cell-free assay, competition with immobilised ligand | 1 µM | remaining binding | 100% |
| C[C@@H]1CCN(C(=O)CC#N)C[C@@H]1N(C)c1ncnc2[nH]ccc12 | cell-free assay | 0.5 µM | remaining signal | 89% |
| COc1cc(Cl)c(C(=O)N[C@@H](CN[C@H]2CC[C@@H](N)CC2)Cc2ccc(C#N)cc2)cc1-c1ccc(CN[C@H](C)c2ccc(C)cc2)o1 | enzyme activity, inhibitor | 1 µM | remaining activity | 106% |
| Nc1cnc(N2CCc3cc(S(=O)(=O)Nc4c(F)cc(Cl)cc4F)cc(N4CCCC4=O)c32)nc1 | cell-free assay, competition with immobilised ligand | 1 µM | remaining binding | 89% |
| CNC(=O)c1cc(Oc2ccc(NC(=O)Nc3ccc(Cl)c(C(F)(F)F)c3)cc2)ccn1 | enzyme activity, inhibitor | 10 µM | inhibition | -12% |
| CC(C)(O)[C@H]1CC[C@H](Nc2ccc3ncc(-c4cccc(C(F)(F)F)c4)n3n2)CC1 | enzyme activity, inhibitor | 1 µM | remaining activity | 86.1% |
| Cc1c[nH]c2nccc(Oc3c(F)cc(Nc4cc(Cl)nc(N)n4)cc3F)c12 | cell-free assay, competition with immobilised ligand | 0.1 µM | remaining binding | 66% |
| CN1CC(Oc2cnc(C#N)cc2-c2ccn3nc(NC(=O)C4CC4)cc3c2)C1 | enzyme activity, inhibitor | 1 µM | inhibition | -2% |
| CCC(=O)N[C@@H]1CC[C@H](C(=O)N(C)c2ccc(-c3nc4ccccc4o3)cc2)C1 | cell-free assay, competition with immobilised ligand | 1 µM | remaining binding | 76% |
| Cn1cncc1C1=CN(c2ncnc3[nH]cnc23)CCS1 | enzyme activity, inhibitor, radiometric | 2 µM | inhibition | 97.9% |
| O=C(NCc1ncc(C(F)(F)F)cc1Cl)c1ccc2c(c1)C1(CCS(=O)(=O)CC1)[C@H](C1CC1)N2S(=O)(=O)c1ccc(F)cc1 | cell-free assay, competition with immobilised ligand | 1 µM | remaining binding | 100% |
| Cc1cc(NC(=O)c2cccc3cc(-c4cccc5[nH]nc(N)c45)ccc23)ccc1F | enzyme activity, inhibitor | 0.1 µM | activity vs control | 93% |
| N#CCCc1ccc2c(c1)-c1[nH]c3ccc([N+](=O)[O-])cc3c1CC(=O)N2 | cell-free assay | 0.5 µM | remaining signal | 111% |
| NS(=O)(=O)c1cc(NC(=O)Cc2ccccc2)ccc1Oc1cccc(Cl)c1 | cell-free assay, competition with immobilised ligand | 1 µM | remaining binding | 74% |
